Assay results collected from several papers.
Lines come from different studies, so protocols differ.
MAP3K9: Mitogen-activated protein kinase kinase kinase 9 (MAP3K9, Homo sapiens, UniProt P80192)
PTGS1: Prostaglandin G/H synthase 1 (PTGS1, Ovis aries, UniProt P05979)
SIRT3: NAD-dependent protein deacetylase sirtuin-3, mitochondrial (SIRT3, Homo sapiens, UniProt Q9NTG7)
BAZ2B bromodomain: Bromodomain adjacent to zinc finger domain protein 2B, bromodomain (BAZ2B, Homo sapiens, UniProt Q9UIF8)
TAF1L: Transcription initiation factor TFIID subunit 1-like (TAF1L, Homo sapiens, UniProt Q8IZX4)

SMILES	target	observed	action	technique	tested at	quantity	result
O=C(NCCCNc1nc(Nc2cccc(NC(=O)N3CCCC3)c2)ncc1Br)C1CCC1	MAP3K9	enzyme activity	inhibitor	radiometric	1 µM	remaining activity	0%
CN(C)C1CCN(CC#Cc2nn(C3CCCC3)c3nc(NCc4ccccc4)ncc23)C1 (stereo not shown)	Activin receptor type-1B (ACVR1B, Homo sapiens, UniProt P36896)	enzyme activity	inhibitor	FRET	1 µM	inhibition	5%
C#CCNC(=O)c1ccccc1SC(C)=O	PTGS1	enzyme activity	inhibitor	–	–	kinact	0.000417 s⁻¹
Oc1cccc(Nc2nc(-c3ccc(F)cc3F)cs2)c1	D(1A) dopamine receptor (DRD1, Homo sapiens, UniProt P21728)	cell-free assay	–	–	10 µM	inhibition	21.2%
CCCCCC1CC(=O)c2cc(C)cc(C)c2O1 (stereo not shown)	SIRT3	enzyme activity	inhibitor	fluorescence	200 µM	inhibition	2.4%
NS(=O)(=O)c1ccc(Nc2nc(-c3ccc(F)cc3)c3ccccc3n2)cc1	Peregrin (BRPF1, Homo sapiens, UniProt P55201)	binding	–	competition with immobilised ligand	1 µM	remaining binding	76%
CCCCCCNC(=O)c1ccccc1SC(C)=O	PTGS1	enzyme activity	inhibitor	mass spectrometry	–	kinact	0.0103 s⁻¹
Cc1cc2c(cc1N1C(=O)c3cccc4c(Cl)ccc(c34)C1=O)n(C)c(=O)n2C	BAZ2B bromodomain	thermal stability	–	DSF	10 µM	ΔTm	0.6 °C
Cc1cnc(Nc2ccc(OCCN3CCCC3)cc2)nc1Nc1cccc(S(=O)(=O)NC(C)(C)C)c1	Transcription initiation factor TFIID subunit 1-like, BD2 (TAF1L, Homo sapiens, UniProt Q8IZX4)	thermal stability	–	DSF	10 µM	ΔTm	0.91 °C
COc1cc(Cl)c(C(=O)N[C@@H](CN[C@H]2CC[C@@H](N)CC2)Cc2ccc(C#N)cc2)cc1-c1ccc(CN[C@H](C)c2ccc(C)cc2)o1	TAF1L	enzyme activity	inhibitor	–	1 µM	remaining activity	96%
CCCOc1ccc(OC)c(F)c1C(=O)c1ccc(C(=O)N[C@@H]2CNC[C@H]2NC(=O)c2ccc3[nH]ncc3c2)cc1	Serine/threonine-protein kinase MRCK alpha (CDC42BPA, Homo sapiens, UniProt Q5VT25)	enzyme activity	inhibitor	–	0.1 µM	remaining activity	66%
Cc1ccc(C(=O)NCc2ccsc2)cc1C#Cc1cn(C(C)C)c2ncnc(N)c12	TAF1L	enzyme activity	inhibitor	–	1 µM	activity vs control	91%
Oc1ccc(-c2nc(-c3ccncc3)c(-c3ccc(F)cc3)[nH]2)cc1	Transcription initiation factor TFIID subunit 1-like, BD1 (TAF1L, Homo sapiens, UniProt Q8IZX4)	thermal stability	–	DSF	10 µM	ΔTm	0.17 °C
Cc1ccc(C(=O)Nc2ccc(CN3CCN(C)CC3)c(C(F)(F)F)c2)cc1C#Cc1cnc2cccnn12	Mitogen-activated protein kinase kinase kinase 6 (MAP3K6, Homo sapiens, UniProt O95382)	enzyme activity	inhibitor	–	23.5 nM	remaining activity	79%
C[S+]([O-])c1ccc(-c2nc(-c3ccncc3)c(-c3ccc(F)cc3)[nH]2)cc1 (stereo not shown)	BAZ2B bromodomain	thermal stability	–	DSF	10 µM	ΔTm	0.21 °C
Cc1nn(CC(F)(F)F)cc1Nc1ncc(C2CC2)c(NCCCNC(=O)C2CCC2)n1	Serine/threonine-protein kinase MARK1 (MARK1, Homo sapiens, UniProt Q9P0L2)	enzyme activity	inhibitor	radiometric	1 µM	remaining activity	79%
CCCCC#CCNC(=O)c1ccccc1SC(C)=O	PTGS1	enzyme activity	inhibitor	–	–	kinact	0.000367 s⁻¹
Cc1nn(CC(F)(F)F)cc1Nc1ncc(Br)c(NCCCNC(=O)C2CCC2)n1	MAP3K9	enzyme activity	inhibitor	radiometric	1 µM	remaining activity	21%
CCCCCC1CC(=O)c2ccccc2O1 (stereo not shown)	SIRT3	enzyme activity	inhibitor	fluorescence	200 µM	inhibition	0.8%
